Source: PubChem
Neddyl block – inhibitors of human cullin neddylation; TR-FRET cullin neddylation, biochemical; 360,000 tested, 0.58% active; P61081+Q13564; AID 651699; inhibition, % at 25 µM; in the data active = inhibition above about 36%
Target sequence (P61081 whole entry, looked up): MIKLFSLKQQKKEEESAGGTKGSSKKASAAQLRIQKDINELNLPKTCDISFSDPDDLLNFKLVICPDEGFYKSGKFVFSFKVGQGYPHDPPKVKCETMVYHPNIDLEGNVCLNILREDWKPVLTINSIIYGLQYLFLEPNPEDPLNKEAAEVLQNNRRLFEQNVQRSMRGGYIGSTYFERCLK
Target sequence (Q13564 whole entry, looked up): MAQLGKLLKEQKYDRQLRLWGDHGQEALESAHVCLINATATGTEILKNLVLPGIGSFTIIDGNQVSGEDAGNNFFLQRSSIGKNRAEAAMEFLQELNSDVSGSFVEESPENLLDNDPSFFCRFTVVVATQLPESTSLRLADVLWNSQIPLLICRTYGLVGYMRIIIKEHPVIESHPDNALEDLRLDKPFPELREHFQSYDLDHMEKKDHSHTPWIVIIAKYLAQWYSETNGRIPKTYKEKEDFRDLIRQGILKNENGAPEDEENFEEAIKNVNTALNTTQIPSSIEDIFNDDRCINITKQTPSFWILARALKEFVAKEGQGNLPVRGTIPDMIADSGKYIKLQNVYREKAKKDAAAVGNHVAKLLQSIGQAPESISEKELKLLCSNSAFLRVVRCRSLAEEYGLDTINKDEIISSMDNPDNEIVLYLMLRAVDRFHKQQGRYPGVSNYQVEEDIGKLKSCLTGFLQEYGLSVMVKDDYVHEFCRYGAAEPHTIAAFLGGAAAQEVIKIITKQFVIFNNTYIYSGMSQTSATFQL
PfG6PD inh – PfG6PD (Plasmodium falciparum) enzyme inhibition. PfGluPho enzyme, NADPH resazurin-diaphorase fluorescence. inhibition, % at 20 µM. AID 504690. 350,000 tested, 0.78% active;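 active = inhibition reaching at least a set limit at 20 µM in the primary screen, cut at about 59% in these data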;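 note: 0% = DMSO wells with substrate and 100% = DMSO wells lacking glucose-6-phosphate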
HKDC1 inhibitor – blocks human hexokinase HKDC1 activity. 340,000 tested, 0.16% active. recombinant HKDC1, G6PDH/diaphorase resazurin coupled fluorescence. inhibition, % at 20 µM;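 active = inhibition above about 35% when tested at 20 µM, limit read from the data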;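 note: plate controls were DMSO wells with enzyme for no effect and DMSO wells lacking enzyme for full effect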
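Material: recombinant HKDC1 hexokinase; Amount: HKDC1 at 5 µg/mL; Medium: Tris pH 8.0 buffer with MgCl2, Tween-20, BSA, BME; Schedule: 90 min reaction incubation at room temperature, dark; Technique: coupled resazurin fluorescence, excitation 525 nm, emission 613 nm.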
PfM18AAP inh-1 – blocks P. falciparum M18 aspartyl aminopeptidase; inhibition, % at 7.35 µM; AID 1822; 290,000 tested, 1.2% active; recombinant PfM18AAP, H-Glu-NHMec fluorogenic cleavage;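 active = inhibition above the campaign mean inhibition over all tested compounds plus 3 SD, cut at about 28% in these data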;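 note: 0% = plate median of test compound wells and 100% = 2 mM ZnCl2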
PfM18AAP inh-2 – confirmation of Plasmodium falciparum M18 aspartyl aminopeptidase inhibitors. shares compounds with PfM18AAP inh-1. recombinant PfM18AAP, H-Glu-NHMec fluorogenic cleavage. inhibition, % at 7.35 µM. 2,400 tested, 28% active. AID 2170;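 active = mean inhibition over replicate wells above the hit cutoff set for the earlier primary screen, cut at about 29% in these data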;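 note: 0% = median of test compound wells and 100% = 2 mM ZnCl2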
CTSL1 counter – counter-screen for PFM18AAP inhibitors: confirmation of human cathepsin L inhibitors; purified cathepsin L1, Z-Leu-Arg-MCA fluorescence; 2,400 tested, under 10 active; AID 2178; shares compounds with PfM18AAP inh-1; inhibition, % at 5.96 µM;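 active = average inhibition across replicates above the hit cutoff set in the earlier primary screen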;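 note: 0% = median of test compound wells and 100% = Z-Phe-Ala-diazomethylketone 1 µM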
Active calls of the source: *; . = no result given. An excerpt weighted towards active compounds, which were near 2.2% of everything screened.

SMILES	Neddyl block	PfG6PD inh	HKDC1 inhibitor	PfM18AAP inh-1	PfM18AAP inh-2	CTSL1 counter
CC(C)c1ccc(NC2CCCN(C(=O)CC3CCCC3)C2)cc1 (stereo unspecified)	13.9	-6.5	1.4	17.6	.	.
CCc1nnc(N/N=C\c2ccc(OC(C)=O)c(OC)c2)n1N	-15.4	33.1	-3.3	17.7	.	.
Cc1cc(C)c2nc(NNC(=O)c3ccc(S(=O)(=O)N4CCCC(C)C4)cc3)sc2c1 (stereo unspecified)	21.6	-8.7	-22.3	38.9*	-34.9	5.0
CC(=O)N1CCC(=NNc2ncc(C(F)(F)F)cc2Cl)CC1	-0.3	12.6	-4.2	33.4*	-3.2	4.7
Cc1cccc(-n2c(Cc3ccccc3)n[nH]c2=S)c1	0.3	38.7	8.1	33.8*	-5.0	-13.2
S=c1[nH]nc(Cc2noc3ccccc23)n1-c1ccccc1	0.9	26.0	2.1	33.1*	-1.2	-2.6
Cc1ccc(-c2c(C(=O)N/N=C/c3ccoc3)nnn2-c2nonc2N)cc1	0.0	28.1	-1.8	-7.1	.	.
COc1ccc(CNC(=O)CSc2ncn[nH]2)cc1OC	7.7	-27.5	-6.4	33.6*	17.0	-4.4
O=C(Oc1ccc(C(=S)N2CCOCC2)cc1Br)c1ccccc1F	11.2	31.3	-0.2	6.2	.	.
O=C(NNc1nc2ccccc2o1)c1ccccc1	-2.0	-1.8	-0.5	41.1*	0.3	0.0
N#CCC(=O)NNC(=S)Nc1ccccc1C(F)(F)F	-8.7	-9.1	-0.5	46.1*	-36.7	0.6
NC(CSC1(c2cccc3ccccc23)c2ccccc2-c2ccccc21)C(=O)O (stereo unspecified)	1.4	24.8	6.4	.	.	.
CCOC(=O)c1c(NC(=O)CSc2ncn[nH]2)sc(C)c1C	-8.2	6.3	0.2	48.3*	-0.2	1.1
O=C(Nn1cnnc1)c1ccc(F)cc1	-3.0	-6.8	0.2	32.4*	15.6	1.0
Nn1c(SCC(=O)NCCCc2ccccc2)nnc1-c1cccnc1	-9.8	28.8	-9.0	6.9	.	.
Cc1c(Cl)cccc1NC(=S)Nn1cnnc1	8.9	37.3	3.2	75.9*	75.7*	2.1
CCCCC(=O)NNC(=S)NC(=O)c1ccc(C)cc1	-0.2	17.3	-10.1	45.6*	-28.5	0.5
O=C(CSc1cn[nH]n1)Nc1cccc(C(=O)O)c1	2.0	56.2	2.7	53.7*	11.6	-5.9
CC(C)c1nccn1S(=O)(=O)c1cccc([N+](=O)[O-])c1	-21.2	-11.8	-9.4	-3.8	.	.
CCc1ccc(CNc2ccc3c(c2)ncn3CC)cc1	20.2	26.1	4.8	7.3	.	.
CC(=O)c1ccc(N2CCN(C(=O)C3CCC3)CC2)cc1	7.4	-6.3	-12.8	2.1	.	.
Cc1[nH]nc2c1[C@@H](c1ccccc1[N+](=O)[O-])C(C#N)=C(N)O2	24.4	8.0	4.4	35.9*	10.3	2.8
O=C(CN1C(=O)/C(=C/c2ccco2)SC1=S)NC1CCS(=O)(=O)C1 (stereo unspecified)	0.2	15.4	4.2	39.1*	-19.4	5.3
CC(=O)Nc1cccc(C(=O)OCc2csc(CC(=O)Nc3ccccc3C)n2)c1	-15.7	-6.3	-9.5	.	.	.
CC(C)n1ncc2c(C(=O)Nc3cccc(S(=O)(=O)N(C)C)c3)cc(C3CC3)nc21	10.0	10.8	1.1	.	.	.
SMILES	Neddyl block	PfG6PD inh	HKDC1 inhibitor	PfM18AAP inh-1	PfM18AAP inh-2	CTSL1 counter
Cc1cccc(-n2c(CNC(=O)Cc3ccccc3)n[nH]c2=S)c1	-4.5	38.0	3.6	38.1*	2.3	0.9
Cc1cccc(C)c1-n1c(C)cc(/C=N\Nc2ccc([N+](=O)[O-])cn2)c1C	-17.1	3.2	-0.8	51.2*	-24.1	3.4
C[C@H]1CNC(=O)c2c(C(=O)N3CCN(C(=O)OC(C)(C)C)CC3)ncn21	5.0	.	.	.	.	.
CCCOc1ccc(-c2nn(-c3ccccc3)cc2/C=C2\SC(N)=NC2=O)cc1	.	-2.4	-9.2	-0.4	.	.
c1ccc(-c2cc3ncccc3cn2)cc1	3.9	-0.6	-1.7	.	.	.
CCOC(=O)C1(C)CCCN(C(=O)c2snnc2C)C1 (stereo unspecified)	5.5	.	.	.	.	.
O=c1c2ccccc2cnn1Cc1n[nH]c(=S)n1-c1ccc(Cl)cc1Cl	.	.	.	17.4	.	.
S=c1nc(-c2ccccc2Cl)[nH][nH]1	0.0	18.4	-4.2	48.9*	2.2	-0.7
Cc1cnc(CNC(=O)c2csc([C@H]3C[C@H](O)[C@@H](CO)O3)n2)cn1	0.1	.	.	.	.	.
